Laboratory results: ChEMBL document CHEMBL4265873, “Design and discovery of silybin analogues as antiproliferative compounds using a ring disjunctive - Based, natural product lead optimization approach” (Eur J Med Chem, 2017)
Calls of active or inactive are those of the source. No cut-off for these calls is given here.

What was measured:
MCF7 = test: Cytotoxicity in human MCF7 cells assessed as reduction in cell viability incubated for 68 hrs by MTT assay; type: functional, cell-based; details: MCF7, 68 h
How it was run: (§1)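 Cells were trypsinised and seeded at 5x10^3 cells/well. Compound was added at 0, 0.1, 0.3, 1, 3, 10, 30 and 100 µM for 68 h. MTT (4 mg/mL solution) was then added for 4 h, and the formazan was dissolved in DMSO. Absorbance read at 570 nm. IC50 was derived from % survival across the eight concentrations. Mean ± SD of three independent experiments, each in triplicate.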

PANC-1 = test: Cytotoxicity in human PANC1 cells assessed as reduction in cell viability incubated for 68 hrs by MTT assay; type: functional, cell-based; details: PANC-1, 68 h; how it was run: as §1
2008 [1] = test: Cytotoxicity in human OV2008 cells assessed as reduction in cell viability incubated for 68 hrs by MTT assay; type: functional, cell-based; details: Homo sapiens, 2008, 68 h; how it was run: as §1
A2780 [2] = test: Cytotoxicity in human A2780 cells assessed as reduction in cell viability incubated for 68 hrs by MTT assay; type: functional, cell-based; details: A2780, 68 h; how it was run: as §1
[3] = Selectivity index, ratio of IC50 for cytotoxicity in HEK293 cells incubated for 68 hrs by MTT assay to IC50 for cytotoxicity in human OV2008 cells incubated for 68 hrs by MTT assay; type: toxicity, cell-based; details: HEK293 cells versus OV2008 cells, read-out: Ratio IC50
[4] = Selectivity index, ratio of IC50 for cytotoxicity in CHO cells incubated for 68 hrs by MTT assay to IC50 for cytotoxicity in human OV2008 cells incubated for 68 hrs by MTT assay; type: toxicity, cell-based; details: Chinese hamster (CHO cells), CHO cells versus OV2008 cells, read-out: Ratio IC50
[5] = Selectivity index, ratio of IC50 for cytotoxicity in human CRL1459 cells incubated for 68 hrs by MTT assay to IC50 for cytotoxicity in human A2780 cells incubated for 68 hrs by MTT assay; type: toxicity, cell-based; details: CRL1459 cells versus A2780 cells, read-out: Ratio IC50
[6] = Selectivity index, ratio of IC50 for cytotoxicity in HEK293 cells incubated for 68 hrs by MTT assay to IC50 for cytotoxicity in human A2780 cells incubated for 68 hrs by MTT assay; type: toxicity, cell-based; details: HEK293 cells versus A2780 cells, read-out: Ratio IC50
A2780 [7] = test: Induction of morphological changes in human A2780 cells at 1 to 4 uM incubated for 68 hrs; type: functional, cell-based
How it was run: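 OV2008 and A2780 cells, with CHO alongside, were exposed to 0, 1, 2 or 4 µM for 68 h. Each triplicate treatment was photographed at 20X under an inverted microscope to assess morphology.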

2008 [8] = test: Induction of apoptosis in human OV2008 cells assessed as apoptosis cells level at 2 uM incubated for 12 hrs by Alexa Fluor 488 annexin V and mito-tracker red CMXRos dye staining based flow cytometry (reference value: 19.6%); type: functional
How it was run: (§2)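 Cells in complete medium were treated with 0, 2 or 4 µM for 12 h, then trypsinised. They were stained with MitoTracker Red (4 µL of 10 µM working solution per 1 mL of cells) for 30 min at 37 °C under 5% CO2. Cells were then resuspended in annexin-binding buffer with Alexa Fluor 488 annexin V for 15 min. Flow cytometry emission read at 530 and 585 nm. Two independent experiments, each in triplicate.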

A2780 [9] = test: Induction of apoptosis in human A2780 cells assessed as apoptosis cells level at 4 uM incubated for 12 hrs by Alexa Fluor 488 annexin V and mito-tracker red CMXRos dye staining based flow cytometry (reference value: 0.0%); type: functional; how it was run: as §2
2008 [10] = test: Induction of cell cycle arrest in human OV2008 cells assessed as cell accumulation at G2 phase at 2 uM incubated for 12 hrs by propidium iodide staining based flow cytometry (reference value: 2.5%); type: functional
How it was run: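 OV2008 cells were plated at 1x10^6 cells/well and incubated with 0, 2 or 4 µM for 12 h. Cells were trypsinised, washed and resuspended in ice-cold PBS, then stained with propidium iodide for at least 15 min. Phase distribution was measured by flow cytometry. Means ± SD of three independent experiments in triplicate.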

Homo sapiens [11] = organism: Homo sapiens; test: Inhibition of tubulin alpha in human OV2008 cells assessed as induction of disturbance in cellular microtubule shape and integrity by measuring cell shrinkage and rounding at 2 to 4 uM after overnight incubation by immunofluorescence analysis; type: cell-based
Homo sapiens [12] = organism: Homo sapiens; test: Inhibition of tubulin alpha in human OV2008 cells assessed as induction of disturbance in cellular microtubule shape and integrity by measuring loss in microtubule long spindle shape at 2 to 4 uM after overnight incubation by immunofluorescence analysis; type: cell-based
Homo sapiens [13] = organism: Homo sapiens; test: Inhibition of tubulin alpha in human OV2008 cells assessed as reduction in alpha-tubulin fluorescence at 2 to 4 uM after overnight incubation by immunofluorescence analysis; type: cell-based
2008 [14] = test: Potency index, ratio of IC50 for silybin to IC50 for test compound for cytotoxicity in human OV2008 cells assessed as reduction in cell viability incubated for 68 hrs by MTT assay; type: functional

O=C(/C=C/c1cccc(OCc2ccccc2)c1)c1ccc(O)cc1
IC50 (MCF7): 2800 nM
IC50 (PANC-1): 2600 nM
IC50 2008 [1]: 800 nM
IC50 (A2780 [2]): 1000 nM
selectivity ratio at 68 h [3]: 6 to 30
selectivity ratio at 68 h [4]: 6 to 30
selectivity ratio at 68 h [5]: 6 to 30
selectivity ratio at 68 h [6]: 6 to 30
Activity (A2780 [7]): Active
Activity 2008 [8]: 38.1%
Activity (A2780 [9]): 38%
Activity 2008 [10]: 2.7%
inhibition (Homo sapiens [11]): Active
inhibition (Homo sapiens [12]): Active
inhibition (Homo sapiens [13]): Active
Ratio IC50 2008 [14]: 30 - 200
